Measurements collected from several papers.
Lines come from different studies, so protocols differ.
Target: Dual specificity testis-specific protein kinase 1 (TESK1, Homo sapiens, UniProt Q15569)

SMILES | test | conditions | remaining binding [%]
CNC(=O)[C@@H]1CC[C@@H](n2c(-c3ccc4cnccc4c3)nc3ccc(C(=O)NCc4cccc(C(N)=O)c4)cc32)C1 | binding, competition with immobilised ligand | 1 µM | 100
C[C@H]1CCN(c2nccc(-c3cnn4ncccc34)n2)C1 | binding | 1 µM | 100
c1cncc(-c2cccc(Nc3nccc(NC4CCCCC4)n3)c2)c1 | binding, competition with immobilised ligand | 10 µM | 77
COc1ccnn2ncc(-c3ccnc(N(C)C)n3)c12 | binding | 1 µM | 100
C=CC(=O)N1CCC(C(=O)NCC(=O)N2CCN(c3nc(-c4cnc(N)nc4C(F)F)nc(N4CCOCC4)n3)CC2)CC1 | binding, competition with immobilised ligand | 1 µM | 100
Cc1cnc(Nc2ccc(C(=O)N3CCC(N4CCCC4)CC3)cc2)nc1-c1cc2ccccc2s1 | binding, competition with immobilised ligand | 1 µM | 72
CN(CCCC(F)(F)F)c1nccc(-c2cnn3ncccc23)n1 | binding | 1 µM | 67
O=C(Nc1cnc(Oc2ccc(F)cc2)nc1)N1CCc2ncccc2[C@@H]1c1ccc(F)cc1 | cell-free assay, competition with immobilised ligand | 1 µM | 91
CN(C)c1nccc(-c2cnc3ncccn23)n1 | binding | 1 µM | 90
Nc1cnc(N2CCc3cc(S(=O)(=O)Nc4c(F)cc(Cl)cc4F)cc(N4CCCC4=O)c32)nc1 | cell-free assay, competition with immobilised ligand | 1 µM | 100
O=C(c1ccc(Nc2ncc(Cl)c(-c3cc4ccccc4s3)n2)cc1)N1CCC(N2CCCC2)CC1 | binding, competition with immobilised ligand | 1 µM | 81
CC1CCCN1c1nccc(-c2cnn3ncccc23)n1 (stereo not drawn) | binding | 1 µM | 99
CN(C)CC#Cc1ccc(OCCCc2sc(N3CCc4cccc(C(=O)Nc5nc6ccccc6s5)c4C3)nc2C(=O)O)c(F)c1 | cell-free assay, competition with immobilised ligand | 1 µM | 100
CCN1CCN(Cc2ccc(C(=O)Nc3ccc(C)c(Oc4ccc5c(c4)CC(=O)N5)c3)cc2C(F)(F)F)CC1 | binding, competition with immobilised ligand | 1 µM | 100
N[C@@H]1CCN(c2nccc(-c3cnn4ncccc34)n2)C1 | binding | 1 µM | 100
COc1ccc2c(c1)O[C@@H](c1ccc(OC)c(OC)c1)C[C@H]2NC(=O)C1(c2ccc3c(c2)OC(F)(F)O3)CC1 | cell-free assay, competition with immobilised ligand | 1 µM | 96
O=C(c1ccc(Nc2nccc(-c3cc4ccccc4s3)n2)cc1)N1CCC(N2CCCC2)CC1 | binding, competition with immobilised ligand | 1 µM | 97
CCS(=O)(=O)c1cc2cc(C[C@@](O)(CC(C)(C)c3ccc(F)cc3C(N)=O)C(F)(F)F)[nH]c2cn1 | cell-free assay, competition with immobilised ligand | 1 µM | 77
O=C(Nc1c[nH]nc1C(=O)NC1CCNCC1)c1cc(F)cc(F)c1 | binding, competition with immobilised ligand | 1 µM | 100
O=C(N[C@H]1CCCCC/C=C\C2C[C@@]2(C(=O)O)NC(=O)[C@@H]2C[C@@H](Oc3ccncc3)CN2C1=O)OC1CCCC1 (stereo partly drawn) | binding, competition with immobilised ligand | 1 µM | 97
COc1ncc2cc3ccccc3nc2c1C#N | cell-free assay, competition with immobilised ligand | 5 µM | 94
